Source: ChEMBL document CHEMBL4706563, “Triphenylethylene analogues: Design, synthesis and evaluation of antitumor activity and topoisomerase inhibitors” (Eur J Med Chem, 2020)
Calls of active or inactive are those of the source. The calls are words filed in the database; no cut-off is given here.

How the values were obtained:
Assay type in all cases: functional
[1] = system: HL-60(TB); assay: Antiproliferative activity against human HL-60(TB) cells assessed as growth inhibition at 10 uM relative to control; conditions: read-out: GI
[2] = system: K562; assay: Antiproliferative activity against human K562 cells assessed as growth inhibition at 10 uM relative to control; conditions: read-out: GI
How it was run: (§1)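 Single-dose screen run by the US National Cancer Institute across its 60-human tumour cell line panel. Each compound was tested at one concentration. Percent growth inhibition was recorded for each cell line.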

[3] = system: MOLT-4; assay: Antiproliferative activity against human MOLT-4 cells assessed as growth inhibition at 10 uM relative to control; conditions: read-out: GI; how it was run: as §1
[4] = system: RPMI-8226; assay: Antiproliferative activity against human RPMI-8226 cells assessed as growth inhibition at 10 uM relative to control; conditions: read-out: GI; how it was run: as §1
[5] = system: A549; assay: Antiproliferative activity against human A549 cells assessed as growth inhibition at 10 uM relative to control; conditions: read-out: GI; how it was run: as §1
[6] = system: HOP-92; assay: Antiproliferative activity against human HOP-92 cells assessed as growth inhibition at 10 uM relative to control; conditions: read-out: GI; how it was run: as §1
[7] = system: NCI-H23; assay: Antiproliferative activity against human NCI-H23 cells assessed as growth inhibition at 10 uM relative to control; conditions: read-out: GI; how it was run: as §1
[8] = system: NCI-H522; assay: Antiproliferative activity against human NCI-H522 cells assessed as growth inhibition at 10 uM relative to control; conditions: read-out: GI; how it was run: as §1
[9] = system: COLO 205; assay: Antiproliferative activity against human COLO 205 cells assessed as growth inhibition at 10 uM relative to control; conditions: read-out: GI; how it was run: as §1
[10] = system: HCC 2998; assay: Antiproliferative activity against human HCC 2998 cells assessed as growth inhibition at 10 uM relative to control; conditions: read-out: GI; how it was run: as §1
[11] = system: HCT-116; assay: Antiproliferative activity against human HCT-116 cells assessed as growth inhibition at 10 uM relative to control; how it was run: as §1
[12] = system: HCT-15; assay: Antiproliferative activity against human HCT-15 cells assessed as growth inhibition at 10 uM relative to control; conditions: read-out: GI; how it was run: as §1
[13] = system: HT-29; assay: Antiproliferative activity against human HT29 cells assessed as growth inhibition at 10 uM relative to control; conditions: read-out: GI; how it was run: as §1
[14] = system: KM12; assay: Antiproliferative activity against human KM12 cells assessed as growth inhibition at 10 uM relative to control; conditions: read-out: GI; how it was run: as §1
[15] = system: SF-539; assay: Antiproliferative activity against human SF-539 cells assessed as growth inhibition at 10 uM relative to control; conditions: read-out: GI; how it was run: as §1
[16] = system: SNB-19; assay: Antiproliferative activity against human SNB-19 cells assessed as growth inhibition at 10 uM relative to control; conditions: read-out: GI
How it was run: (§2)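 NCI 60 human tumour cell line panel screen. Compounds tested at a single dose and growth inhibition (%) determined for each line.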

[17] = system: SNB-75; assay: Antiproliferative activity against human SNB-75 cells assessed as growth inhibition at 10 uM relative to control; conditions: read-out: GI; how it was run: as §2
[18] = system: U-251; assay: Antiproliferative activity against human U251 cells assessed as growth inhibition at 10 uM relative to control; conditions: read-out: GI; how it was run: as §2
[19] = system: LOX IMVI; assay: Antiproliferative activity against human LOX IMVI cells assessed as growth inhibition at 10 uM relative to control; conditions: read-out: GI; how it was run: as §1
[20] = system: M14; assay: Antiproliferative activity against human M14 cells assessed as growth inhibition at 10 uM relative to control; conditions: read-out: GI; how it was run: as §1
[21] = system: MDA-MB-435; assay: Antiproliferative activity against human MDA-MB-435 cells assessed as growth inhibition at 10 uM relative to control; conditions: read-out: GI; how it was run: as §1
[22] = system: SK-MEL-28; assay: Antiproliferative activity against human SK-MEL-28 cells assessed as growth inhibition at 10 uM relative to control; conditions: read-out: GI; how it was run: as §2
[23] = system: SK-MEL-5; assay: Antiproliferative activity against human SK-MEL-5 cells assessed as growth inhibition at 10 uM relative to control; conditions: read-out: GI; how it was run: as §2
[24] = system: UACC-257; assay: Antiproliferative activity against human UACC-257 cells assessed as growth inhibition at 10 uM relative to control; conditions: read-out: GI; how it was run: as §2
[25] = system: UACC-62; assay: Antiproliferative activity against human UACC-62 cells assessed as growth inhibition at 10 uM relative to control; conditions: read-out: GI; how it was run: as §2
[26] = system: IGROV-1; assay: Antiproliferative activity against human IGROV-1 cells assessed as growth inhibition at 10 uM relative to control; conditions: read-out: GI; how it was run: as §1
[27] = system: OVCAR-3; assay: Antiproliferative activity against human OVCAR-3 cells assessed as growth inhibition at 10 uM relative to control; conditions: read-out: GI; how it was run: as §1
[28] = system: OVCAR-4; assay: Antiproliferative activity against human OVCAR-4 cells assessed as growth inhibition at 10 uM relative to control; conditions: read-out: GI; how it was run: as §1
[29] = system: NCI/ADR-RES; assay: Antiproliferative activity against human NCI/ADR-RES cells assessed as growth inhibition at 10 uM relative to control; conditions: read-out: GI; how it was run: as §1
[30] = system: SK-OV-3; assay: Antiproliferative activity against human SK-OV-3 cells assessed as growth inhibition at 10 uM relative to control; conditions: read-out: GI; how it was run: as §2
[31] = system: SN12C; assay: Antiproliferative activity against human SN12C cells assessed as growth inhibition at 10 uM relative to control; conditions: read-out: GI; how it was run: as §2
[32] = system: UO-31; assay: Antiproliferative activity against human UO-31 cells assessed as growth inhibition at 10 uM relative to control; conditions: read-out: GI; how it was run: as §2
[33] = system: DU-145; assay: Antiproliferative activity against human DU-145 cells assessed as growth inhibition at 10 uM relative to control; conditions: read-out: GI; how it was run: as §1
[34] = system: MCF7; assay: Antiproliferative activity against human MCF7 cells assessed as growth inhibition at 10 uM relative to control; conditions: read-out: GI; how it was run: as §1
[35] = system: MDA-MB-231; assay: Antiproliferative activity against human MDA-MB-231 cells assessed as growth inhibition at 10 uM relative to control; conditions: read-out: GI; how it was run: as §1
[36] = system: Hs-578T; assay: Antiproliferative activity against human Hs-578T cells assessed as growth inhibition at 10 uM relative to control; conditions: read-out: GI; how it was run: as §1
[37] = system: BT-549; assay: Antiproliferative activity against human BT-549 cells assessed as growth inhibition at 10 uM relative to control; how it was run: as §1
[38] = system: T47D; assay: Antiproliferative activity against human T47D cells assessed as growth inhibition at 10 uM relative to control; conditions: read-out: GI; how it was run: as §2
[39] = system: MDA-MB-468; assay: Antiproliferative activity against human MDA-MB-468 cells assessed as growth inhibition at 10 uM relative to control; conditions: read-out: GI; how it was run: as §1
[40] = system: OVCAR-8; assay: Antiproliferative activity against human OVCAR-8 cells assessed as growth inhibition at 10 uM relative to control; conditions: read-out: GI; how it was run: as §1
[41] = system: Leukemia cell; assay: Antiproliferative activity against human leukemia cells
[42] = Antiproliferative activity against human Non-small cell lung cancer cells; conditions: Non-small cell lung cancer cell line
[43] = Antiproliferative activity against human Melanoma cells; conditions: Melanoma cell line
[44] = Antiproliferative activity against human ovarian cancer cells; conditions: Ovarian cancer cell line
[45] = Antiproliferative activity against human renal cancer cells; conditions: Renal cancer cell line
[46] = Antiproliferative activity against human prostate cancer cells; conditions: Prostate tumor cell line
[47] = Antiproliferative activity against human breast cancer cells; conditions: Breast cancer cell line
[48] = read-out: LC50 (the source's name)

SMILES: C/C(=C(/c1ccccc1)c1ccc(OCC(O)CNCCN2CCOCC2)cc1)c1ccccc1 (stereo unspecified)
- inhibition of growth at 10 µM [1]: 71%
- inhibition of growth at 10 µM [2]: 97.6%
- inhibition of growth at 10 µM [3]: 59%
- inhibition of growth at 10 µM [4]: 79.8%
- inhibition of growth at 10 µM [5]: 29.2%
- inhibition of growth at 10 µM [6]: 40.9%
- inhibition of growth at 10 µM [7]: 16.8%
- inhibition of growth at 10 µM [8]: 55.5%
- inhibition of growth at 10 µM [9]: -64.5%
- inhibition of growth at 10 µM [10]: -59.6%
- growth inhibition (GI) [11]: inactive
- inhibition of growth at 10 µM [12]: 95.5%
- inhibition of growth at 10 µM [13]: 96.8%
- inhibition of growth at 10 µM [14]: 45.7%
- inhibition of growth at 10 µM [15]: 27.2%
- inhibition of growth at 10 µM [16]: 8.8%
- inhibition of growth at 10 µM [17]: 34.2%
- inhibition of growth at 10 µM [18]: 67.4%
- inhibition of growth at 10 µM [19]: 81.3%
- inhibition of growth at 10 µM [20]: 7.31%
- inhibition of growth at 10 µM [21]: -63.8%
- inhibition of growth at 10 µM [22]: -86.2%
- inhibition of growth at 10 µM [23]: 71%
- inhibition of growth at 10 µM [24]: -27.5%
- inhibition of growth at 10 µM [25]: 37.3%
- inhibition of growth at 10 µM [26]: 36.6%
- inhibition of growth at 10 µM [27]: 22.1%
- inhibition of growth at 10 µM [28]: 29.8%
- inhibition of growth at 10 µM [29]: 19.8%
- inhibition of growth at 10 µM [30]: 4.57%
- inhibition of growth at 10 µM [31]: 23.9%
- inhibition of growth at 10 µM [32]: 30.8%
- inhibition of growth at 10 µM [33]: 32.2%
- inhibition of growth at 10 µM [34]: 55.4%
- inhibition of growth at 10 µM [35]: 70.6%
- inhibition of growth at 10 µM [36]: 29.5%
- growth inhibition (GI) [37]: inactive
- inhibition of growth at 10 µM [38]: 10.7%
- inhibition of growth at 10 µM [39]: 46.9%
- inhibition of growth at 10 µM [40]: 21.8%
- GI50 [41]: 2.19 µM
- LC50 (concentration killing 50% of cells) [41]: 23.9 µM
- TGI [41]: 5.8 µM
- GI50 [42]: 4.19 µM
- TGI [42]: 12.2 µM
- CC50 [42, 48]: 36.3 µM
- GI50 [43]: 1.87 µM
- LC50 [43]: 8.55 µM
- TGI [43]: 3.74 µM
- GI50 [44]: 5.2 µM
- TGI [44]: 16.3 µM
- CC50 [44, 48]: 45.8 µM
- GI50 [45]: 2.4 µM
- TGI [45]: 7.75 µM
- CC50 [45, 48]: 22 µM
- GI50 [46]: 3.57 µM
- TGI [46]: 13 µM
- CC50 [46, 48]: 38.5 µM
- GI50 [47]: 3.69 µM
- TGI [47]: 9.08 µM
- CC50 [47, 48]: 29.1 µM
